Results taken from ChEMBL document CHEMBL4680238, “Novel octapeptide-DTX prodrugs targeting MMP-7 as effective agents for the treatment of colorectal cancer with lower systemic toxicity” (Eur J Med Chem, 2020).
Residues, ends and D or L forms follow the SMILES beside them. *: point of attachment. X2 = CC(=O)O[C@@]12CO[C@@H]1C[C@H](O)[C@@]1(C)C(=O)[C@H](O)C3=C(C)[C@@H](OC(=O)[C@H](OC(=O)OCc4ccc(N*)cc4)[C@@H](NC(=O)OC(C)(C)C(F)(F)F)c4ccccc4)C[C@@](O)([C@@H](OC(=O)c4cccc(F)c4)[C@H]21)C3(C)C; X1 = CC(=O)O[C@@]12CO[C@@H]1C[C@H](O)[C@@]1(C)C(=O)[C@H](O)C3=C(C)[C@@H](OC(=O)[C@H](OC(=O)OCc4ccc(N*)cc4)[C@@H](NC(=O)OC(C)(C)C)c4ccccc4)C[C@@](O)([C@@H](OC(=O)c4ccccc4)[C@H]21)C3(C)C; Fmoc = O=C(OCC1c2ccccc2-c2ccccc21)*

Tests used:
[1] = Toxicity in BALB/c nude mouse xenografted with human HCT-116 cells assessed as necrosis in liver at 5 mg/kg, ip administered once for every 7 days for 14 days by H and E staining based assay; type: organism-based; conditions: in vivo, 336 h, time 14 day
Method in brief: (§1)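 At the end of the 14-day ip xenograft study (HCT116, BALB/c nude), heart and liver were collected from vehicle and molar-equivalent dose groups. Tissues fixed in 10% formalin in PBS and stained with H&E. Liver examined at 400×, heart at 100×.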

[2] = Toxicity in BALB/c nude mouse xenografted with human HCT-116 cells assessed as inflammatory cell invasion in heart at 5 mg/kg, ip administered once for every 7 days for 14 days by H and E staining based assay; type: organism-based; conditions: in vivo, 336 h, time 14 day; method in brief: as §1
SW-620 = test: Cytotoxicity against human SW-620 cells assessed as reduction in cell viability after 72 hrs by MTT assay; type: functional, cell-based; conditions: SW-620, 72 h
Method in brief: (§2)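 Cells seeded at 5000/well and precultured 1 day. HCT116 grown in McCoy's 5A + 10% FBS; SW620 and HEK293 in DMEM + 10% FBS; CCD18Co in DMEM + 15% FBS. Compounds from 0.1 M DMSO stocks were tested at 10^-10 to 10^-4 mol/L in sixplicate: HCT116 and HEK293 for 48 h, SW620 and CCD18Co for 72 h, at 37 °C, 5% CO2. MTT (5 mg/mL) added for 4 h, then A570 read; IC50 estimated.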

[3] = Toxicity in BALB/c nude mouse xenografted with human HCT-116 cells assessed as disordered myocardial fiber in heart at 5 mg/kg, ip administered once for every 7 days for 14 days by H and E staining based assay; type: organism-based; conditions: in vivo, 336 h, time 14 day; method in brief: as §1
[4] = Toxicity in BALB/c nude mouse xenografted with human HCT-116 cells assessed as reduction in body weight at 5 mg/kg, ip administered once for every 7 days for 14 days relative to control; type: organism-based; design: scale not given: the % may be the effect or the level left; conditions: in vivo, 336 h, time 14 day
Method in brief: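 HCT116 s.c. xenografts in male BALB/c nude mice, n = 6 per group. Dosing was ip once every 7 days for 2 weeks in DMSO/castor oil/ethanol/saline; vehicle controls got solvent. Body weight recorded every other day or every three days. Weight loss taken at day 14. Mean ± SD.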

HCT-116 [5] = test: Cytotoxicity against human HCT-116 cells assessed as reduction in cell viability after 48 hrs by MTT assay; type: functional, cell-based; conditions: HCT-116, 48 h; method in brief: as §2
HEK293 = test: Cytotoxicity against HEK293 cells assessed as reduction in cell viability after 48 hrs by MTT assay; type: cell-based; conditions: Homo sapiens, HEK293, 48 h; method in brief: as §2
HCT-116 [6] = test: Antitumour activity against human HCT-116 cells xenografted in BALB/c nude mouse assessed as tumour growth inhibition at 5 mg/kg, ip administered once for every 7 days for 14 days relative to control; type: functional; conditions: HCT-116, ip, 336 h, time 14 day, read-out: TGI
Method in brief: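 Male BALB/c nude mice received s.c. HCT116 cells (2 × 10^6 in 0.2 mL PBS). Once tumours reached 100-200 mm3, mice were randomized into groups of six. Dosing was ip, 0.1 mL/10 g, once every 7 days, in DMSO 0.5%/castor oil 5%/ethanol 5%/saline 89.5%; vehicle controls got solvent. Caliper volume V = L×W²×0.52 read every 2-3 days. Tumours excised and weighed on day 14.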

CCD-18Co = test: Cytotoxicity against human CCD-18Co cells assessed as reduction in cell viability after 72 hrs by MTT assay; type: cell-based; method in brief: as §2
[7] = Half life in Sprague-Dawley rat plasma t 50 ug/ml up to 72 hrs by RP-HPLC analysis; type: ADME, cell-free; conditions: dose 50 µg/ml
[8] = Half life of compound in PBS buffer at pH 7.4 at 50 ug/ml up to 72 hrs by RP-HPLC analysis; type: physicochemical; conditions: dose 50 µg/ml
[9] = Toxicity in BALB/c nude mouse xenografted with human HCT-116 cells assessed as concentrated nucleus in liver at 5 mg/kg, ip administered once for every 7 days for 14 days by H and E staining based assay; type: organism-based; conditions: in vivo, 336 h, time 14 day; method in brief: as §1
[10] = Drug uptake in BALB/c nude mouse xenografted with human HCT-116 cells assessed as drug level in liver at 5 mg/kg, iv measured up to 24 hrs by LC-MS/MS analysis; type: ADME, organism-based; conditions: in vivo
Method in brief: (§3)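 Male BALB/c nude mice bearing s.c. HCT116 tumours (200-300 mm3), 20 per group. Single tail-vein dose of 5 mg/kg. Five mice per group killed at 0.5, 4, 8 and 24 h and heart-perfused with PBS. Tissues homogenized in saline (4 µL/mg) and precipitated with methanol containing paclitaxel internal standard. Prodrug, released DTX and free DTX measured by LC-MS/MS.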

[11] = Drug uptake in BALB/c nude mouse xenografted with human HCT-116 cells assessed as drug level in spleen at 5 mg/kg, iv measured up to 24 hrs by LC-MS/MS analysis; type: ADME, organism-based; conditions: in vivo; method in brief: as §3
[12] = Apparent clearance in Sprague-Dawley rat at 5 mg/kg, iv measured up to 72 hrs by LC-MS/MS analysis; type: ADME, organism-based; conditions: in vivo, 5 mg/kg, 72 h
Method in brief: (§4)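 Male SD rats (180-200 g), fasted 12 h with free water, n = 3 per group. Single tail-vein dose of 5 mg/kg in 0.5% DMSO/5% castor oil/5% ethanol/89.5% saline. Retro-orbital blood drawn 0.083-72 h with heparin. Plasma protein-precipitated with methanol containing paclitaxel internal standard, then analysed by LC-MS/MS. Parameters from non-compartmental analysis, mean ± SD. For the DTX group, parameters were calculated after converting dose to the molar equivalent of the prodrug.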

[13] = MRT (0 to infinity) in Sprague-Dawley rat at 5 mg/kg, iv measured up to 72 hrs by LC-MS/MS analysis; type: ADME, organism-based; conditions: in vivo; method in brief: as §4
[14] = AUC (0 to t) in Sprague-Dawley rat at 5 mg/kg, iv measured up to 72 hrs by LC-MS/MS analysis; type: ADME, organism-based; design: route intravenous, dose 5 mg/kg, time <=72; conditions: in vivo; method in brief: as §4
[15] = Half life in Sprague-Dawley rat at 5 mg/kg, iv measured up to 72 hrs by LC-MS/MS analysis; type: ADME, organism-based; conditions: in vivo; method in brief: as §4
[16] = Drug uptake in BALB/c nude mouse xenografted with human HCT-116 cells assessed as drug level in lung at 5 mg/kg, iv measured up to 24 hrs by LC-MS/MS analysis; type: ADME, organism-based; conditions: in vivo; method in brief: as §3
[17] = Apparent volume of distribution in Sprague-Dawley rat at 5 mg/kg, iv measured up to 72 hrs by LC-MS/MS analysis; type: ADME, organism-based; conditions: in vivo, read-out: Vz; method in brief: as §4
[18] = Drug uptake in BALB/c nude mouse xenografted with human HCT-116 cells assessed as drug level in tumour at 5 mg/kg, iv measured up to 24 hrs by LC-MS/MS analysis; type: ADME, organism-based, Neoplasm; conditions: in vivo; method in brief: as §3
[19] = Drug uptake in BALB/c nude mouse xenografted with human HCT-116 cells assessed as drug level in kidney at 5 mg/kg, iv measured up to 24 hrs by LC-MS/MS analysis; type: ADME, organism-based; conditions: in vivo; method in brief: as §3
[20] = Toxicity in ip dosed Kunming mouse measured for 14 days; type: organism-based; conditions: in vivo, time 14 day
Method in brief: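 Healthy Kunming mice of both sexes, 20 ± 2 g, randomised into 5 groups of 10 matched for weight and size. Compound given once intraperitoneally at 400, 300, 250 or 150 mg/kg in formulation solvent (0.5% DMSO, 5% castor oil, 5% ethanol, 89.5% saline), 0.1 mL per 10 g; vehicle controls received solvent. Deaths recorded daily for 14 days; LD50 by Bliss method.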

[21] = Drug uptake in BALB/c nude mouse xenografted with human HCT-116 cells assessed as drug level in heart at 5 mg/kg, iv measured up to 24 hrs by LC-MS/MS analysis; type: ADME, organism-based; conditions: in vivo; method in brief: as §3
[22] = AUC (0 to infinity) in Sprague-Dawley rat at 5 mg/kg, iv measured up to 72 hrs by LC-MS/MS analysis; type: ADME, organism-based; design: route intravenous, dose 5 mg/kg, time <=72; conditions: in vivo, 72 h; method in brief: as §4

In the case of CC(=O)O[C@@]12CO[C@@H]1C[C@H](O)[C@@]1(C)C(=O)[C@H](O)C3=C(C)[C@@H](OC(=O)[C@H](O)[C@@H](NC(=O)OC(C)(C)C(F)(F)F)c4ccccc4)C[C@@](O)([C@@H](OC(=O)c4cccc(F)c4)[C@H]21)C3(C)C, the Activity [1] is reported as “Toxic”, the Activity [2] is reported as “Toxic” and the IC50 (SW-620) is reported as 0.28 µM. The Activity [3] was “Toxic”, the Activity [4] was 9.5% and the IC50 (HCT-116 [5]) was 0.0001 µM. For the same compound, the IC50 (HEK293) was 0.36 µM, the inhibition in vivo at 5 mg/kg (HCT-116 [6]) was 41.9% and the IC50 (CCD-18Co) was 17.1 µM.

For CC[C@H](C)[C@H](NC(=O)CNC(=O)[C@H](CC(C)C)NC(=O)[C@@H]1CCCN1C(=O)CNC(=O)OCC1c2ccccc2-c2ccccc21)C(=O)N[C@@H](C)C(=O)NCC(=O)N[C@@H](CCC(N)=O)C(=O)N[C@@H](CC(C)C)C(=O)Nc1ccc(COC(=O)O[C@@H](C(=O)O[C@H]2C[C@@]3(O)[C@@H](OC(=O)c4ccccc4)[C@@H]4[C@]5(OC(C)=O)CO[C@@H]5C[C@H](O)[C@@]4(C)C(=O)[C@H](O)C(=C2C)C3(C)C)[C@@H](NC(=O)OC(C)(C)C)c2ccccc2)cc1 (Fmoc-GPLGIAGQL-X1), the IC50 (SW-620) was 1.01 µM, the half-life at 50 ug/ml [7] was 35.9 h and the IC50 (HCT-116 [5]) was 0.0098 µM. The IC50 (HEK293) was 15.2 µM, the half-life at 50 ug/ml [8] was > 72 h and the IC50 (CCD-18Co) was > 200 µM.

In the case of CC[C@H](C)[C@H](NC(=O)CNC(=O)[C@H](CC(C)C)NC(=O)[C@@H]1CCCN1C(=O)CNC(=O)OCC1c2ccccc2-c2ccccc21)C(=O)N[C@@H](C)C(=O)NCC(=O)N[C@@H](CCC(N)=O)C(=O)N[C@@H](CC(C)C)C(=O)Nc1ccc(COC(=O)O[C@@H](C(=O)O[C@H]2C[C@@]3(O)[C@@H](OC(=O)c4cccc(F)c4)[C@@H]4[C@]5(OC(C)=O)CO[C@@H]5C[C@H](O)[C@@]4(C)C(=O)[C@H](O)C(=C2C)C3(C)C)[C@@H](NC(=O)OC(C)(C)C(F)(F)F)c2ccccc2)cc1 (Fmoc-GPLGIAGQL-X2), the IC50 (SW-620) is reported as 0.21 µM, the half-life at 50 ug/ml [7] is reported as 47.8 h and the IC50 (HCT-116 [5]) is reported as 0.439 µM. For the same compound, the IC50 (HEK293) was 38.3 µM, the half-life at 50 ug/ml [8] was > 72 h and the IC50 (CCD-18Co) was > 200 µM.

In the case of CC(=O)O[C@@]12CO[C@@H]1C[C@H](O)[C@@]1(C)C(=O)[C@H](O)C3=C(C)[C@@H](OC(=O)[C@H](O)[C@@H](NC(=O)OC(C)(C)C)c4ccccc4)C[C@@](O)([C@@H](OC(=O)c4ccccc4)[C@H]21)C3(C)C [DOCETAXEL ANHYDROUS], the Activity [9] is reported as “Toxic”, the Activity [2] is reported as “Toxic” and the Drug uptake [10] is reported as “Active”. The IC50 (SW-620) was 0.02 µM, the Drug uptake [11] was “Active” and the “CL(app)” value [12] was 46 mL/min/kg. The MRT inf [13] was 3.76 h, the Activity [3] was “Toxic” and the AUC(0-t) at 72 h [14] was 930 ng·h/mL. The Activity [4] was 13%, the half-life [15] was 5.75 h and the Drug uptake [16] was “Active”. For the same compound, the Vd [17] was 22.6 L/kg, the IC50 (HCT-116 [5]) was 0.0035 µM and the Drug uptake [18] was “Active”. For the same compound, the IC50 (HEK293) was 19.7 µM, the Drug uptake [19] was “Active” and the LD50 at 336 h [20] was 74.1 mg/kg. The inhibition in vivo at 5 mg/kg (HCT-116 [6]) was 42.7%, the Drug uptake [21] was “Active” and the AUC [22] was 867 ng·h/mL. The IC50 (CCD-18Co) was 117 µM.

With O=c1[nH]cc(F)c(=O)[nH]1 [FLUOROURACIL] the IC50 (SW-620) was 6.96 µM, the IC50 (HCT-116 [5]) was 26 µM and the IC50 (HEK293) was 79.3 µM. For the same compound, the inhibition in vivo at 5 mg/kg (HCT-116 [6]) was 11.4% and the IC50 (CCD-18Co) was > 200 µM.
